# Tests used:
# HCT-116 = assay: Cytotoxicity against human HCT116 cells assessed as reduction in number of viable cells after 72 hrs by fluorescence assay; format: functional, cell-based; conditions: HCT-116, 72 h
# Summary of the method: (§1)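 Three-fold compound dilutions tested in triplicate on cultured cells for 72 h. Viable cells detected by adding Calcein AM and reading fluorescence at 485/538 nm (ex/em).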
# K562 = assay: Cytotoxicity against human K562 cells assessed as reduction in number of viable cells after 72 hrs by fluorescence assay; format: functional, cell-based; conditions: K562, 72 h; summary of the method: as §1
# CCRF-CEM = assay: Cytotoxicity against human CEM cells assessed as reduction in number of viable cells after 72 hrs by fluorescence assay; format: functional, cell-based; summary of the method: as §1
# HOS = assay: Cytotoxicity against human HOS cells assessed as reduction in number of viable cells after 72 hrs by fluorescence assay; format: functional, cell-based; summary of the method: as §1
# G-361 = assay: Cytotoxicity against human G361 cells assessed as reduction in number of viable cells after 72 hrs by fluorescence assay; format: functional, cell-based; conditions: G-361, 72 h; summary of the method: as §1
# MCF7 = assay: Cytotoxicity against human MCF7 cells assessed as reduction in number of viable cells after 72 hrs by fluorescence assay; format: functional, cell-based; conditions: MCF7, 72 h; summary of the method: as §1
# [1] = molecular target: Cyclin-dependent kinase 2/cyclin E1 (Homo sapiens, UniProt P24941); assay: Inhibition of CDK2/Cyclin E (unknown origin) expressed in Sf9 cells using histone H1 as substrate
# [2] = molecular target: Cyclin-dependent kinase 5/CDK5 activator 1 (Homo sapiens, UniProt Q00535); assay: Inhibition of CDK5/P35 (unknown origin) using histone H1 as substrate; format: protein-complex assay
# Cyclin-dependent kinase 5/CDK5 activator 1, sequence (Q00535 whole entry): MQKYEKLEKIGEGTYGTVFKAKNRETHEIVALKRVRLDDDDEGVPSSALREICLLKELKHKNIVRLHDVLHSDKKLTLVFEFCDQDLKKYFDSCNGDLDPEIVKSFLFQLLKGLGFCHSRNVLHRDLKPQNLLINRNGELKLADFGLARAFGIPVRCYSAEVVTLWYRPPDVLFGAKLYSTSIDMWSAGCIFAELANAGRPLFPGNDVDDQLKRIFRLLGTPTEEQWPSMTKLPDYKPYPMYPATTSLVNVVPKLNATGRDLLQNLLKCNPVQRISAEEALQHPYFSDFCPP
# Cyclin-dependent kinase 5/CDK5 activator 1, sequence (Q15078 whole entry, further chain): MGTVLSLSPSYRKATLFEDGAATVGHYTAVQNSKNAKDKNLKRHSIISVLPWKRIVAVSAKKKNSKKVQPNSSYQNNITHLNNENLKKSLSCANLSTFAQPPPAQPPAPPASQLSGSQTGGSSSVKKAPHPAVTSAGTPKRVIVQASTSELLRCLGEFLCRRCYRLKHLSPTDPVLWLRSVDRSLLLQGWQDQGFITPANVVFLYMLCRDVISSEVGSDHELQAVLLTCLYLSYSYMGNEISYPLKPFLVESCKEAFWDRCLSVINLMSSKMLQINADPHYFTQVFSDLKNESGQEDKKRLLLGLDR
# CDK9/cyclin T1 = CDK9/cyclin T1 (Homo sapiens, UniProt P50750); assay: Inhibition of CDK9/CyclinT1 (unknown origin) using (YSPTSPS)2KK as substrate; format: protein-complex assay
# CDK9/cyclin T1, sequence (O60563 whole entry): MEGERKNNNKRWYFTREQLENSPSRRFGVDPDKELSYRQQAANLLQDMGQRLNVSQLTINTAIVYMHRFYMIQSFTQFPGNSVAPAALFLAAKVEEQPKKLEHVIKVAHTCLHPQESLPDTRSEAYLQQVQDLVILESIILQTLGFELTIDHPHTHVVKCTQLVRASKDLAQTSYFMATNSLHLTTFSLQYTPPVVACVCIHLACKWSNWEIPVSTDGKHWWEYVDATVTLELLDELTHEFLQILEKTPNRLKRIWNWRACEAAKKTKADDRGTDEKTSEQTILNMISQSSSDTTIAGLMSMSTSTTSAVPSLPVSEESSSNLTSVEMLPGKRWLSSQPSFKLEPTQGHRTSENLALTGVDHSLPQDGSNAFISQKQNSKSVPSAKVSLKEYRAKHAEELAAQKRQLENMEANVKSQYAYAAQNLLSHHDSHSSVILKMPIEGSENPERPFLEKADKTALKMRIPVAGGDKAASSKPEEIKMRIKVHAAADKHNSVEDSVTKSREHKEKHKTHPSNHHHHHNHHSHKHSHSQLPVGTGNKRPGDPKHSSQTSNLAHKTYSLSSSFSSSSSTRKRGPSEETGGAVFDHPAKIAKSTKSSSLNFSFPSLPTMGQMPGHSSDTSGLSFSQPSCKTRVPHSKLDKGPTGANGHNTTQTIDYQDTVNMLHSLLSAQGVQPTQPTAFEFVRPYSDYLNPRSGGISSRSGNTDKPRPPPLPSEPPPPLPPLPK
# CDK9/cyclin T1, sequence (P50750 whole entry): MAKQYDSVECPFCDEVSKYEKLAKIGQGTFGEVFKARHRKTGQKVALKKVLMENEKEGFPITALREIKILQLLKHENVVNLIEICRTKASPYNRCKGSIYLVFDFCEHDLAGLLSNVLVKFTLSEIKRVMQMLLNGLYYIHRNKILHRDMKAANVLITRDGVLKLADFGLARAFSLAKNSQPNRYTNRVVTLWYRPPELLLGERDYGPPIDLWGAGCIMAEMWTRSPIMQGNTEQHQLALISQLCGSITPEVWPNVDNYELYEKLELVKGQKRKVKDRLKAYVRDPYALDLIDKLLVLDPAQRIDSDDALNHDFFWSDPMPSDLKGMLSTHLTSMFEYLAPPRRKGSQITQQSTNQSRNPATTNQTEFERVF
# Summary of the method: (§2)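 Buffer was 60 mM HEPES-NaOH pH 7.5, 3 mM MgCl2, 3 mM MnCl2, vanadate, DTT and PEG. Reactions were stopped with H3PO4 and spotted on P-81 paper, which was then washed. Radioactivity was imaged; IC50 taken from dose–response curves.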
# [3] = molecular target: Cyclin-dependent kinase 7/ cyclin H (Homo sapiens, UniProt P50613); assay: Inhibition of CDK7/CyclinH/MAT1 (unknown origin) using (YSPTSPS)2KK as substrate; format: protein-complex assay; summary of the method: as §2
# Cyclin-dependent kinase 7/ cyclin H, sequence (P51946 whole entry): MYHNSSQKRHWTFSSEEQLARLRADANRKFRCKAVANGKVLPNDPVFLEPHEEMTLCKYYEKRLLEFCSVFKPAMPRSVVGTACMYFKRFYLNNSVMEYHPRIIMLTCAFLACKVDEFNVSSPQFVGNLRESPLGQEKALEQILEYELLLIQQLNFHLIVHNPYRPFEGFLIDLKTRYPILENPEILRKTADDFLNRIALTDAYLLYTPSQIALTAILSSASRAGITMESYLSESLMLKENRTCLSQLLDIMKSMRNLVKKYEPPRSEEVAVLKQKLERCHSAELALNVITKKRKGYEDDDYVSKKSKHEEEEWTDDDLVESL
# Cyclin-dependent kinase 7/ cyclin H, sequence (P50613 whole entry): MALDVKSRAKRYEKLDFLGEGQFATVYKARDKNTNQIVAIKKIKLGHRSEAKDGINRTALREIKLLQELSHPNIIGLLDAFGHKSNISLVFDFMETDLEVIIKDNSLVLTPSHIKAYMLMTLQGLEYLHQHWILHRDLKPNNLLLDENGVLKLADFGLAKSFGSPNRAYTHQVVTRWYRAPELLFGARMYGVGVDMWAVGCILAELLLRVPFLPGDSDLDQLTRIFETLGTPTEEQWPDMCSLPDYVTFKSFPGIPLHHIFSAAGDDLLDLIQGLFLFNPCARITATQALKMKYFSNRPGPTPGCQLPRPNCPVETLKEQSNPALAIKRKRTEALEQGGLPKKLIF
IC50 [1],IC50 [2],IC50 (CDK9/cyclin T1),IC50 [3],Compound,IC50 (HCT-116),IC50 (K562),IC50 (CCRF-CEM),IC50 (HOS),IC50 (G-361),IC50 (MCF7)
0.019 µM,0.069 µM,–,0.435 µM,CC(C)n1cnc2c(NCc3cc(Cl)ccc3O)nc(NCC(C)(C)O)nc21,4 µM,5.1 µM,3.9 µM,4.4 µM,4.3 µM,2.7 µM
0.02 µM,0.74 µM,1.24 µM,1.2 µM,CC(C)n1cnc2c(NCc3ccccc3N)nc(NCC(C)(C)O)nc21,12.9 µM,34 µM,12.6 µM,16.9 µM,12.6 µM,13.5 µM
0.79 µM,> 5 µM,> 5 µM,–,CC(C)n1cnc2c(NCc3ccccc3N)nc(NCCC(C)(C)O)nc21,100 µM,100 µM,100 µM,100 µM,100 µM,100 µM
0.0118 µM,0.067 µM,0.1 µM,0.18 µM,CC[C@@H](Nc1nc(NCc2cc(F)ccc2O)c2ncn(C(C)C)c2n1)C(C)O (mixture of isomers),1.8 µM,2.9 µM,1.6 µM,2.4 µM,1.9 µM,1.8 µM
0.0094 µM,0.15 µM,0.285 µM,–,CC[C@H](CO)Nc1nc(NCc2cc(Cl)ccc2O)c2ncn(C(C)C)c2n1,5.4 µM,3.2 µM,3.7 µM,5 µM,4.3 µM,4.6 µM
0.22 µM,2.36 µM,3.13 µM,–,CC(C)CNc1nc(NCc2ccccc2O)c2ncn(C(C)C)c2n1,22.2 µM,10.8 µM,13.6 µM,23.9 µM,15.7 µM,14.1 µM
0.26 µM,4.49 µM,> 5 µM,–,CC(C)n1cnc2c(NCc3ccccc3O)nc(NCCC(C)(C)O)nc21,64.1 µM,47.3 µM,34.6 µM,45.5 µM,52.2 µM,65.9 µM
0.025 µM,0.125 µM,0.039 µM,0.16 µM,CC(C)n1cnc2c(NCc3cc(Cl)ccc3O)nc(NC3CCC(N)CC3)nc21 (centres undefined),2.4 µM,2.4 µM,3.3 µM,2.2 µM,2.4 µM,1.8 µM
0.0243 µM,–,–,–,CC(C)n1cnc2c(NCc3cc(Cl)ccc3O)nc(N[C@@H](C)C(C)(C)O)nc21,1.8 µM,2 µM,2.5 µM,1.8 µM,1.2 µM,1.4 µM
0.061 µM,0.55 µM,0.91 µM,0.54 µM,CC(C)n1cnc2c(NCc3cc(Cl)ccc3O)nc(NC3CCC(O)CC3)nc21 (centres undefined),13.2 µM,2.4 µM,3.2 µM,6.4 µM,8.2 µM,2.6 µM

# Continued, compound first:
Compound,IC50 [1],IC50 [2],IC50 (CDK9/cyclin T1),IC50 [3],IC50 (HCT-116),IC50 (K562),IC50 (CCRF-CEM),IC50 (HOS),IC50 (G-361),IC50 (MCF7)
COc1ccc(CNc2nc(N3CCN(C)CC3)nc3c2ncn3C(C)C)cc1,0.89 µM,–,–,–,13.4 µM,11.9 µM,13.1 µM,11.2 µM,13.9 µM,12 µM
CC[C@H](CO)Nc1nc(NCc2cc(F)ccc2O)c2ncn(C(C)C)c2n1,0.019 µM,0.24 µM,0.106 µM,–,4.8 µM,4.1 µM,3.9 µM,4.5 µM,6.5 µM,3.6 µM
CC[C@H](CO)Nc1nc(NCc2cccc(OC)c2O)c2ncn(C(C)C)c2n1,0.06 µM,–,–,–,12.3 µM,54.8 µM,16.6 µM,14.8 µM,22 µM,12.6 µM
COc1ccc(CNc2nc(N3CCNCC3)nc3c2ncn3C(C)C)cc1,0.89 µM,–,–,–,11.5 µM,5.3 µM,10.8 µM,5.1 µM,10.1 µM,3.53 µM
CC(C)n1cnc2c(NCc3ccc(O)cc3)nc(N3CCNCC3)nc21,0.34 µM,–,–,–,9.3 µM,9.3 µM,13.4 µM,6.5 µM,12.4 µM,4.1 µM
CC(C)[C@H](Nc1nc(NCc2ccccc2N)c2ncn(C(C)C)c2n1)C(C)(C)O,0.07 µM,0.675 µM,0.845 µM,0.29 µM,11.8 µM,39.8 µM,13.1 µM,42.7 µM,18.7 µM,12.8 µM
CC[C@H](CO)Nc1nc(NCc2cccc(OC)c2OC)c2ncn(C(C)C)c2n1,0.031 µM,–,–,–,29.5 µM,40.1 µM,38 µM,67.5 µM,46.6 µM,21 µM
COc1cccc(CNc2nc(N3CCNCC3)nc3c2ncn3C(C)C)c1O,0.63 µM,–,–,–,22.5 µM,14.2 µM,27.5 µM,30.6 µM,18.9 µM,8.3 µM
CC[C@@H](CO)Nc1nc(NCc2cccc(OC)c2O)c2ncn(C(C)C)c2n1,0.059 µM,–,–,–,8.7 µM,15.4 µM,10.7 µM,5.9 µM,7.8 µM,5.3 µM
CC[C@H](CO)Nc1nc(NCc2ccccc2)c2ncn(C(C)C)c2n1 [SELICICLIB],–,–,–,–,14.4 µM,45.5 µM,16.3 µM,24.3 µM,22.4 µM,12.3 µM
CC[C@H](CO)Nc1nc(NCc2ccccc2O)c2ncn(C(C)C)c2n1 [OLOMOUCINE II],–,–,0.815 µM,–,4.1 µM,23 µM,7.4 µM,10.6 µM,9.2 µM,9.1 µM
CC[C@H](CO)Nc1nc(NCc2ccc(N)cc2)c2ncn(C(C)C)c2n1,–,–,–,–,23.8 µM,71.5 µM,22.6 µM,29.4 µM,26 µM,18.1 µM
